Source: BindingDB's records for doi:10.1021/acs.jnatprod.6b00141 (University of Eastern Piedmont, 2016)

Experiments:
[1] = target: Signal transducer and activator of transcription 3 (Homo sapiens, UniProt P40763); assay: Inhibition of IFNgamma-induced STAT3 activation in human HeLa cells expressing STAT3 (unknown origin) preincubated for 15 mins followed by IFN-gamma addition measured after 6 hrs by luciferase reporter gene assay
How it was run: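 HeLa-STAT3-Luc reporter cells in DMEM with 10% heat-inactivated FBS. Compounds added 15 min before IFNγ (20 IU). Stimulated 6 h. Cells washed in PBS and lysed 15 min at room temperature in Tris-phosphate pH 7.8 lysis buffer. Luciferase read in centrifuged lysate supernatant. IC50 calculated.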

Transcription factor p65 = Transcription factor p65 (Human, UniProt Q04206); assay: Inhibition of NFkappaB p65 activation (unknown origin) expressed in human HeLa cells assessed as inhibition of TNFalpha-induced NFkappaB p65 nuclear accumulation pretreated with cells followed by TNFalpha addition by DAPI staining based microscopic analysis
Transcription factor p65, sequence (Q04206 whole entry): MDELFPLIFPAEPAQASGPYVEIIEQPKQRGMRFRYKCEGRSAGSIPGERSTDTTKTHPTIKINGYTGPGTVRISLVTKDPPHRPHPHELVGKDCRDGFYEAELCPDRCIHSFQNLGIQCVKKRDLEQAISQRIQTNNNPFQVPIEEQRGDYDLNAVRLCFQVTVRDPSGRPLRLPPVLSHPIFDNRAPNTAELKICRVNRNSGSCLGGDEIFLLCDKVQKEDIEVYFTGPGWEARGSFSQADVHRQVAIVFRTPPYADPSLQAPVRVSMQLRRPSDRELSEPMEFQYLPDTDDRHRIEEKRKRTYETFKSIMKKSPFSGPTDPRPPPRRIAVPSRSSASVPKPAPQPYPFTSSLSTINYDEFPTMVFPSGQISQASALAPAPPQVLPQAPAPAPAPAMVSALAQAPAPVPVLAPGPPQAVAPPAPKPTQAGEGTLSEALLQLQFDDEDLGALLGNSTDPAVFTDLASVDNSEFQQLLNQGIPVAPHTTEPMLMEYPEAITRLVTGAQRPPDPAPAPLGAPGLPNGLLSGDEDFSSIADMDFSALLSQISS

Signal transducer and activator of transcription 3, sequence (P40763 whole entry): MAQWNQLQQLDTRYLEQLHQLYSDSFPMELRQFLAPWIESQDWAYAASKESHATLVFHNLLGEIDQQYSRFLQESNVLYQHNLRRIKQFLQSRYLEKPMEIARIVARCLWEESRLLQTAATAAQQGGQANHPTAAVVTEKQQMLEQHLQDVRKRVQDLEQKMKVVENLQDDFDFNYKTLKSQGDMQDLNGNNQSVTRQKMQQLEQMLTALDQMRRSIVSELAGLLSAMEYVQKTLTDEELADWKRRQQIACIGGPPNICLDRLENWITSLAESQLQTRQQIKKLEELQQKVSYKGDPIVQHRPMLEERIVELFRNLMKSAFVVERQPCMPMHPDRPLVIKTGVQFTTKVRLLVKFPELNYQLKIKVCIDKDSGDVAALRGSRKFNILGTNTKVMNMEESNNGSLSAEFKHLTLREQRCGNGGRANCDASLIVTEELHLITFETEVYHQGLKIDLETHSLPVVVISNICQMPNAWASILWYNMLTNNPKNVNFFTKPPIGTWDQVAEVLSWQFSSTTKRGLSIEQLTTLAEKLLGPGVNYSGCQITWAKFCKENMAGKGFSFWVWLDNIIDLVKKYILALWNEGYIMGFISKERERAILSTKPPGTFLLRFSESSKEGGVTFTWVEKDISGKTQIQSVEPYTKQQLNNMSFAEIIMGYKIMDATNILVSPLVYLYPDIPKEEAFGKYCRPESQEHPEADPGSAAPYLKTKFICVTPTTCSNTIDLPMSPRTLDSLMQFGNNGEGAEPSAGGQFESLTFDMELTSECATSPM

Structure (SMILES) | IC50 [1] [µM] | IC50 (Transcription factor p65) [µM]
C/C1=C\C[C@]2(C(C)C)CC[C@@](C)(O2)[C@H](O)CC/C(C)=C/CC1 | > 50 | –
C/C1=C\CC[C@]2(C)O[C@@H]2C[C@]2(C(C)C)CC[C@@](C)(O2)[C@@H](O)CC1 | > 50 | –
CC(=O)O[C@H]1CC/C(C)=C/CC/C(C)=C/C[C@]2(C(C)C)CC[C@@]1(C)O2 | > 50 | > 100
C/C1=C\C[C@]2(C(C)C)CC[C@@](C)(O2)[C@@H](OC(=O)Cc2ccccc2)CC/C(C)=C/CC1 | > 50 | –
CC1=C2CC/C(C)=C/CC[C@]3(C)O[C@@H]3CC/C(C)=C/[C@@H]2OC1=O | > 50 | –
C/C1=C\CC/C(C)=C/C[C@](O)(C(C)C)CC/C(C)=C/CC1 | > 50 | –
CC(=O)O[C@H]1CC/C(C)=C/CC[C@]2(C)O[C@@H]2C[C@]2(C(C)C)CC[C@@]1(C)O2 | > 50 | –
CC(=O)O[C@H]1CC[C@@]2(C)O[C@H]2CC/C(C)=C/C[C@]2(C(C)C)CC[C@@]1(C)O2 | > 50 | –
C/C1=C\C[C@]2(C(C)C)CC[C@@](C)(O2)[C@@H](O)CC/C(C)=C/CC1 [Incensole] | 15.8 | –
